# High-throughput results (PubChem BioAssay)
# Shown is part of a subset that was picked to be rich in hits.
# UPR CHOP act – activators of apoptotic CHOP UPR arm, primary screen, cell-based, CHO-CHOP luciferase reporter, luminescence, uHTS | 330,000 tested, 0.34% active | UPR activation; percent of tunicamycin response over DMSO baseline | AID 449763, 2010 | activation, % at 10 µM;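 active means at 10 µM dose, activation of 40% or more, normalized to positive control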
#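 Assay system: CHO cells with stable CHOP pathway luciferase reporter; Buffer or medium: F12 plus 10% serum; Times: 16-18 h cell attachment, then 6 h compound exposure, 37 °C; Signal: luciferase luminescence; Read-out basis: percent activation relative to tunicamycin control; Control set: tunicamycin high control, DMSO low control.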
# XBP1 UPR activ – activators of adaptive XBP1 UPR arm, primary screen, cell-based, CHO-XBP1 luciferase reporter, luminescence, uHTS; IRE1-XBP1 UPR activation; percent of tunicamycin response, DMSO as zero; activation, % at 20 µM; 330,000 tested, 0.33% active; AID 463104, 2010;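 active means versus positive control, 20 µM dose yields 30% or more activation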
#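 Assay system: IRE1-XBP1 luciferase reporter CHO line. Input: 1000 cells/well. Buffer or medium: F12 with 10% serum. Doses: 20 µM, 1% DMSO. Times: overnight seeding at 37 °C, 6 h compound treatment at 37 °C. Technique: Steady-Glo luciferase glow luminescence, 10 min after reagent addition.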
# CHOP inhibitor – inhibitors of CHOP promoter induction, primary screen, cell-based, unfolded protein response, luciferase reporter. CHO-K1 CHOP-promoter luciferase, tunicamycin-induced, 15-18 h. inhibition, % at 10 µM. 220,000 tested, 3.8% active. AID 2732, 2010;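 active means compounds that reduced the stress-induced luciferase reporter signal by more than about 70% of percent inhibition, limit read from the data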
# GAA850 FXN act – FXN promoter activators, primary screen, cell-based, luciferase luminescence, HEK293 lucGAA850. activation, % at 6 µM. 360,000 tested, 0.56% active. HEK293 lucGAA850 FXN promoter luciferase reporter, 24 h; percent of 10 µM SAHA response;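 active means activation above the average of all compounds screened plus 3 SD, cutoff fixed separately per campaign, cut at about 7.5% in these data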
# A number is an active result; – = inactive; · = not tested or not shown.
SMILES,UPR CHOP act,XBP1 UPR activ,CHOP inhibitor,GAA850 FXN act
N#Cc1c(-c2ccc(Br)cc2)cc(-c2cccnc2)nc1N,–,–,–,–
Cc1nc2ccc(C(=O)Nc3ccc4c(c3)OCC(=O)N4)cn2c1N(C)C(=O)CCc1ccccc1,·,·,·,–
CCNC(=O)C1CCCN(C(=O)c2cc(OC)c(OC)c(OC)c2)CC1 (centres undefined),·,·,·,–
O=C(N/N=C/c1cccnc1)c1ccc(NC(=O)C(c2ccccc2)c2ccccc2)cc1,–,–,77.9,–
COc1cc(CNC2CCCC2)cc(Cl)c1OCc1ccc(F)cc1,–,–,–,–
FC(F)(F)c1nnc(-c2ccccc2)nc1Oc1ccc(Cl)cc1Cl,–,–,–,–
O=C(COC(=O)c1ccccc1Nc1cccc(C(F)(F)F)c1)NCc1ccco1,–,–,79,–
Cc1noc(-c2ccccc2)c1NC(=O)Nc1ccc2nc([C@H]3C[C@H](O)[C@@H](CO)O3)[nH]c2c1,·,·,·,–
O=C(O)c1ccccc1Cc1nc2cc(Cl)ccc2c(=O)[nH]1,–,–,–,–
CCCNC(=S)Nc1cccc(C(F)(F)F)c1,–,–,–,–
Cc1ccc2c(c1)c1c(n2CC(O)Cn2c(C)nc3ccccc32)/C(=N\O)CCC1 (centres undefined),–,–,87.3,–
CCCCNC(=S)N(C)/N=C/c1c(C)[nH]c2ccccc12,–,–,72,–
Cc1ccc2nc(C)cc(Nc3ccc([N+](=O)[O-])cc3)c2c1,·,·,104,–
CSc1nc(N)nc(SCC(=O)C23CC4CC(CC(C4)C2)C3)c1C#N,–,–,–,–
C=C1C(=O)N(C)CCC1C(CC)C(=O)OC (centres undefined),·,·,·,–
CNc1cc(-c2cccc(OC)c2F)nc2ccnn12,·,·,·,–
CC1(C(=O)N2Cc3ccccc3C2)CCN1C(=O)C1(c2ccc(Cl)cc2)CC1 (centres undefined),·,·,·,–
CCOC(=O)C1=C(c2ccccc2)N=c2s/c(=C\c3cccc(O)c3)c(=O)n2C1c1cccs1 (centres undefined),–,–,90,–
CCOCCCNC(=O)/C(C#N)=C/c1ccc(-c2ccc(S(=O)(=O)N3CCOCC3)cc2)o1,–,–,–,–
O=[N+]([O-])c1ccc(CSc2nc3ccccc3o2)cc1,–,–,84,–
O=C1NC(Cc2ccc(O)cc2)c2nc3ccc(F)cc3c(=O)n2-c2cc3ccccc3cc21 (centres undefined),·,·,·,–
CCCNC(=O)c1c(N)n(-c2cccc(OC)c2)c2nc3ccccc3nc12,–,–,89,–
Cc1ccc(Cn2cccc2/C=C2/C(=N)N3C=CSC3=NC2=O)cc1,–,–,94.0,–
O=C1c2cccc3cccc(c23)C(=O)N1/N=C/c1ccc(O)cc1O,–,–,70,–
CCOc1ccccc1-n1nnnc1SCC(=O)Nc1cc(C)on1,–,–,–,–
SMILES,UPR CHOP act,XBP1 UPR activ,CHOP inhibitor,GAA850 FXN act
CC1=C(C(=O)N2CCOCC2)CC(CC(=O)NCC2CCCCC2)C(=O)N1Cc1ccccc1 (centres undefined),·,·,·,–
COc1ccc(Cn2c(O)c(C=Nc3ccc(C)cc3)c3ccccc3c2=O)cc1,–,–,–,–
COc1cc(-c2cc(C(=O)Nc3ccc(S(=O)(=O)NCc4ccco4)cc3)c3ccccc3n2)cc(OC)c1OC,–,–,79,–
CCOC(=O)CS(=O)(=O)c1ccccc1,–,–,–,–
CCOC(=O)c1sc(NC(=O)c2cc(-c3ccccc3C)nc3ccccc23)c(C#N)c1C,–,–,71.8,–
O=C(Oc1ccc2ccccc2c1)c1cncc(Br)c1,–,–,94,–
Cn1c(C(=O)N2CCCC(C(=O)NCCCSC3CCCCC3)C2)cc2sccc21 (centres undefined),–,–,74,–
O=C(Nc1ccc(-c2nc3ccccc3[nH]2)cc1)c1c(F)c(F)c(F)c(F)c1F,–,–,–,–
CCCOc1ccc(/C=C/C(=O)Nc2ccc([N+](=O)[O-])cc2)cc1,–,–,95.4,–
Cc1nc2sc(C(c3ccc(Cl)cc3)N3CCN(c4ccccc4F)CC3)c(O)n2n1 (centres undefined),–,–,82.5,–
Cc1ccc(CSc2ncn(-c3ccccc3)n2)cc1,–,–,–,–
O=c1c2ccccc2c(C=Nc2ccc(O)cc2)c(O)n1Cc1ccccc1,–,–,92.8,–
COc1ccc(Cn2c(C)c(C)c(C#N)c2NC(=O)Nc2cccc(Cl)c2)cc1,–,–,81,–
CC(C)(C)c1cc(Cl)c(O)c(NC(=S)NC(=O)c2cccnc2)c1,–,–,73,–
CC1CN(C(=O)COC(=O)c2cncc(Br)c2)CC(C)O1 (centres undefined),·,·,·,–
COc1cccc(-c2cnc3c(NC=O)cc(-c4ccncc4)cn23)c1,·,·,·,–
CCOc1ccc(N(CC(=O)NCc2ccccc2Cl)S(=O)(=O)c2c(C)noc2C)cc1,–,–,·,–
O=C(CNc1cccc2ccccc12)N/N=C/c1ccc([N+](=O)[O-])cc1,–,–,72,–
O=C(NC1CCCC1)C(c1ccc(F)cc1)N(Cc1ccccc1Cl)C(=O)CCl (centres undefined),–,–,107.7,–
O=C(Nc1ncc(Cc2cccc(Cl)c2)s1)c1ccc([N+](=O)[O-])cc1,–,–,76,–
COc1cccc(Cn2c3ccc(NC(=O)CCc4ccc(F)cc4)cc3c(=O)n2C)c1,·,·,·,–
Cc1cccc(OCC(=O)Nc2cc(NC(=O)COc3cccc(C)c3C)cc(C(=O)O)c2)c1C,–,–,·,–
CC1(C)CC(=O)C2=C(C1)NC(=O)CC2c1cc(F)ccc1F (centres undefined),–,–,–,–
COc1cc(CNC2CCCC2)cc(Cl)c1OCc1ccccc1Cl,–,–,74,–
CCCCn1nc(C(=O)NC2CCCCC2)c2ccccc2c1=O,·,·,·,–
SMILES,UPR CHOP act,XBP1 UPR activ,CHOP inhibitor,GAA850 FXN act
CC1(C(=O)NS(=O)(=O)c2cccs2)CCN1C(=O)C1CC1 (centres undefined),·,·,·,–
O=C(Oc1cccc2cccnc12)c1cccc(N2C(=O)C3C4CCC(C4)C3C2=O)c1 (centres undefined),–,–,84,·
CC(Sc1nc2ncc(Cl)cc2[nH]1)C(=O)Nc1ccccc1[N+](=O)[O-] (centres undefined),·,·,·,–
N#C/C(=C\c1ccc(Cl)cc1)c1nc(-c2ccco2)cs1,–,–,–,–
O=C(Cc1ccccc1)NC(=S)Nc1cc(C(F)(F)F)ccc1Cl,–,–,95,–
O=C(Nc1ccc(F)cc1)Nc1cc(OCC(F)(F)F)cc(OCC(F)(F)F)c1,–,–,102.2,–
COc1ccc2nc(SCC(=O)Nc3ccc4c(c3)OCCO4)[nH]c2c1,–,–,76,–
CCCC(=O)N1CCCC1(C)C(=O)Nc1cc(C)ccc1C (centres undefined),·,·,·,–
O=C(NN=C1CCCC1)c1cccs1,–,–,–,–
COc1cc(C2N(c3ccccc3)CCN2c2ccccc2)ccc1OC(C)=O,–,–,–,–
O=C(NNC(=O)c1cccc(S(=O)(=O)N2CCc3ccccc32)c1)c1ccccc1,·,·,72.7,–
COc1ccccc1N1CCN(CCCCNS(=O)(=O)c2cccc3c(N(C)C)cccc23)CC1,·,·,–,·
